These results are taken from ChEMBL document CHEMBL1138680, “Phenoxyphenyl pyridines as novel state-dependent, high-potency sodium channel inhibitors” (J Med Chem, 2004).

The target of the first experiment is Sodium channel protein type 2 subunit alpha (Rattus norvegicus) (UniProt P04775). As to the kind of experiment: Dissociation constant for binding to inactivated state of rat brain NaIIa (rNav1.2) -B2 cell line stably expressed in HEK293 Cells.
Take `NC(=O)N/N=C/c1ccc(Oc2ccc(F)cc2)cc1`: the Ki was determined as 0.35 µM.
On the same count and under the same terms, with `Cc1cc(N(C)C)cc(-c2ccc(Oc3ccc(F)cc3)cc2)n1` the figure was 0.386 µM; with `NC(=O)c1ccnc(-c2ccc(Oc3ccc(F)cc3)cc2)c1`, 2.64 µM; with `NC(=O)c1cccnc1-c1ccc(Oc2ccc(F)cc2)cc1`, 13.4 µM.
`COc1cc(C(=O)NCCN(C)C)nc(-c2ccc(Oc3ccc(F)cc3)cc2)c1` gave a Ki of 0.25 µM.
Still for that read-out and setting: to `Cc1cc(OCCN2CCCCC2)cc(-c2ccc(Oc3ccc(F)cc3)cc2)n1` belongs 0.17 µM; to `COc1cc(C(N)=O)nc(-c2ccc(Oc3ccc(F)cc3)cc2)c1`, 0.36 µM; to `NC(=O)c1ccc(-c2ccc(Oc3ccc(F)cc3)cc2)nc1`, 3.75 µM.
`O=C(NCCN1CCCCC1)c1ccc(-c2ccc(Oc3ccc(F)cc3)cc2)nc1`: the Ki was 0.59 µM.
As for `O=C(NCCN1CCCCC1)c1cccc(-c2ccc(Oc3ccc(F)cc3)cc2)n1`, the Ki came out at 0.02 µM.
Same read-out and setting: with `O=C(NCCN1CCCCC1)c1cncc(-c2ccc(Oc3ccc(F)cc3)cc2)c1` the figure was 0.15 µM; with `NC(=O)c1cc(N2CCOCC2)cc(-c2ccc(Oc3ccc(F)cc3)cc2)n1`, 0.12 µM; with `NC(=O)c1cccc(-c2ccc(Oc3ccc(F)cc3)cc2)n1`, 0.09 µM.

The species named for a further experiment is Rattus norvegicus. The experiment is described as follows: Inhibition of native TTX-R sodium currents in acutely dissociated rat dorsal root ganglion (DRG). It is filed as functional. In a few lines:
(§1)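 Acutely dissociated neurons from newborn Sprague Dawley rat pups were plated on poly-D-lysine and recorded for up to two weeks. The HEK-293 fractional-response protocol was used, but with a 1-s depolarizing prepulse and a 5-ms hyperpolarizing gap. Fractional responses were collected at three or more concentrations per drug. Ki came from a logistic fit of the partial concentration–inhibition curves.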
`NC(=O)N/N=C/c1ccc(Oc2ccc(F)cc2)cc1` displayed an Inhibition activity of 0.26 µM.
`Cc1cc(N(C)C)cc(-c2ccc(Oc3ccc(F)cc3)cc2)n1` showed an Inhibition activity of 0.34 µM.
On the same count and under the same terms, with `NC(=O)N1c2ccccc2C=Cc2ccccc21` [CARBAMAZEPINE] the figure was 111 µM.
For the molecule `Nc1nnc(-c2cccc(Cl)c2Cl)c(N)n1` [LAMOTRIGINE], the Inhibition activity amounted to 103 µM.
On to `COc1cc(C(=O)NCCN(C)C)nc(-c2ccc(Oc3ccc(F)cc3)cc2)c1`, for which the Inhibition activity is 1.56 µM.
Same read-out and setting: to `Cc1cc(OCCN2CCCCC2)cc(-c2ccc(Oc3ccc(F)cc3)cc2)n1` belongs 0.08 µM; to `O=C(NCCN1CCCCC1)c1ccc(-c2ccc(Oc3ccc(F)cc3)cc2)nc1`, 1.56 µM.
For the molecule `O=C(NCCN1CCCCC1)c1cccc(-c2ccc(Oc3ccc(F)cc3)cc2)n1`, the Inhibition activity was 0.06 µM.
In turn, `NC(=O)c1cc(N2CCOCC2)cc(-c2ccc(Oc3ccc(F)cc3)cc2)n1` gave an Inhibition activity of 0.1 µM.
On the same count and under the same terms, to `NC(=O)c1cccc(-c2ccc(Oc3ccc(F)cc3)cc2)n1` belongs 0.27 µM.

The next experiment concerns the target Sodium channel protein type 2 subunit alpha, Nav1.2 (Rattus norvegicus) (UniProt P04775). As to the kind of experiment: Dissociation constant for binding to resting state of rat brain NaIIa (rNav1.2) -B2 cell line stably expressed in HEK293 Cells.
`NC(=O)N/N=C/c1ccc(Oc2ccc(F)cc2)cc1` showed a kR of 34 µM.
Still for that read-out and setting: to `Cc1cc(N(C)C)cc(-c2ccc(Oc3ccc(F)cc3)cc2)n1` belongs 47.1 µM.
The same measure, in the same setting: with `NC(=O)c1cccnc1-c1ccc(Oc2ccc(F)cc2)cc1` the figure was 63.7 µM.
Regarding `COc1cc(C(=O)NCCN(C)C)nc(-c2ccc(Oc3ccc(F)cc3)cc2)c1`, the kR was 23 µM.
On the same count and under the same terms, with `Cc1cc(OCCN2CCCCC2)cc(-c2ccc(Oc3ccc(F)cc3)cc2)n1` the figure was 63.4 µM.
Still for that read-out and setting: to `COc1cc(C(N)=O)nc(-c2ccc(Oc3ccc(F)cc3)cc2)c1` belongs 87.7 µM; to `O=C(NCCN1CCCCC1)c1ccc(-c2ccc(Oc3ccc(F)cc3)cc2)nc1`, 107 µM; to `O=C(NCCN1CCCCC1)c1cccc(-c2ccc(Oc3ccc(F)cc3)cc2)n1`, 4.3 µM.
Molecule `O=C(NCCN1CCCCC1)c1cncc(-c2ccc(Oc3ccc(F)cc3)cc2)c1` displayed a kR of 10.5 µM.
Regarding `NC(=O)c1cc(N2CCOCC2)cc(-c2ccc(Oc3ccc(F)cc3)cc2)n1`, the kR came to 11.6 µM.
The molecule `NC(=O)c1cccc(-c2ccc(Oc3ccc(F)cc3)cc2)n1` had a kR of 24.2 µM.

Test system in a further experiment: not listed separately
The experiment is described as follows: Ratio between Kr to Ki. It is filed as functional.
Regarding `NC(=O)N/N=C/c1ccc(Oc2ccc(F)cc2)cc1`, the Ratio came to 100.
Still for that read-out and setting: with `Cc1cc(N(C)C)cc(-c2ccc(Oc3ccc(F)cc3)cc2)n1` the figure was 122; with `NC(=O)c1cccnc1-c1ccc(Oc2ccc(F)cc2)cc1`, 5.
Still for that read-out and setting: to `COc1cc(C(=O)NCCN(C)C)nc(-c2ccc(Oc3ccc(F)cc3)cc2)c1` belongs 90.
Still for that read-out and setting: to `Cc1cc(OCCN2CCCCC2)cc(-c2ccc(Oc3ccc(F)cc3)cc2)n1` belongs 362; to `COc1cc(C(N)=O)nc(-c2ccc(Oc3ccc(F)cc3)cc2)c1`, 24; to `O=C(NCCN1CCCCC1)c1ccc(-c2ccc(Oc3ccc(F)cc3)cc2)nc1`, 180.
Take `O=C(NCCN1CCCCC1)c1cccc(-c2ccc(Oc3ccc(F)cc3)cc2)n1`: the Ratio is 154.
`O=C(NCCN1CCCCC1)c1cncc(-c2ccc(Oc3ccc(F)cc3)cc2)c1`: the Ratio was determined as 68.
The same measure, in the same setting: with `NC(=O)c1cc(N2CCOCC2)cc(-c2ccc(Oc3ccc(F)cc3)cc2)n1` the figure was 94; with `NC(=O)c1cccc(-c2ccc(Oc3ccc(F)cc3)cc2)n1`, 252.

The species entered for the next experiment is Rattus norvegicus. The experiment is described as follows: Inhibition of native TTX-S sodium currents in acutely dissociated rat dorsal root ganglion (DRG). Format: functional. In a few lines:
as §1
`NC(=O)N/N=C/c1ccc(Oc2ccc(F)cc2)cc1` had an Inhibition activity of 0.25 µM.
Same read-out and setting: with `Cc1cc(N(C)C)cc(-c2ccc(Oc3ccc(F)cc3)cc2)n1` the figure was 0.53 µM; with `NC(=O)N1c2ccccc2C=Cc2ccccc21` [CARBAMAZEPINE], 28 µM.
Still for that read-out and setting: to `Nc1nnc(-c2cccc(Cl)c2Cl)c(N)n1` [LAMOTRIGINE] belongs 38.4 µM.
Still for that read-out and setting: with `COc1cc(C(=O)NCCN(C)C)nc(-c2ccc(Oc3ccc(F)cc3)cc2)c1` the figure was 0.18 µM; with `Cc1cc(OCCN2CCCCC2)cc(-c2ccc(Oc3ccc(F)cc3)cc2)n1`, 0.14 µM; with `O=C(NCCN1CCCCC1)c1ccc(-c2ccc(Oc3ccc(F)cc3)cc2)nc1`, 1 µM.
In the case of `NC(=O)c1cc(N2CCOCC2)cc(-c2ccc(Oc3ccc(F)cc3)cc2)n1`, the Inhibition activity is 0.06 µM.
On the same count and under the same terms, with `NC(=O)c1cccc(-c2ccc(Oc3ccc(F)cc3)cc2)n1` the figure was 0.1 µM.
